By IC50 is commonly meant the concentration needed to halve the response being measured.

For one experiment, the system named is HeLa. As to the kind of experiment: Antiproliferative activity against human HeLa cells after 72 hrs by (3-(4,5-dimethylthiazol-2-yl)-2,5-diphenyltetrazolium bromide test. It is filed as functional, cell-based.
For the next experiment, the system named is Jurkat. The experiment is described as follows: Antiproliferative activity against human Jurkat cells after 72 hrs by (3-(4,5-dimethylthiazol-2-yl)-2,5-diphenyltetrazolium bromide test. Type of experiment: functional, cell-based. The procedure, abridged: (§1)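 Jurkat, RS4;11 and HL-60 cells grown in RPMI-1640; MCF-7, A549, HeLa and HT-29 cells grown in DMEM; both media with 10% FBS and penicillin/streptomycin. 8 × 10^3 cells per well were preincubated 18 h at 37 °C, 5% CO2, then exposed 72 h to a concentration range (DMSO ≤0.25%). Read-out was MTT; IC50 was taken against cells given the maximum DMSO. Mean ± SE of at least three experiments.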

The nature of experiment [1]: Antiproliferative activity against human HL60 cells after 72 hrs by (3-(4,5-dimethylthiazol-2-yl)-2,5-diphenyltetrazolium bromide test. Type of experiment: functional, cell-based. The settings on record: HL-60, 72 h. The procedure, abridged:
as §1

A short description of experiment [2]: Antiproliferative activity against human RS4:11 cells after 72 hrs by (3-(4,5-dimethylthiazol-2-yl)-2,5-diphenyltetrazolium bromide test. Type of experiment: functional, cell-based. To be noted: RS4-11, 72 h. The method, boiled down:
as §1

For the next experiment, the system named is A549. The experiment is described as follows: Antiproliferative activity against human A549 cells after 72 hrs by (3-(4,5-dimethylthiazol-2-yl)-2,5-diphenyltetrazolium bromide test. It is filed as functional, cell-based. To be noted: A549, 72 h.
In a further experiment the test system is HT-29. As to the kind of experiment: Antiproliferative activity against human HT-29 cells after 72 hrs by (3-(4,5-dimethylthiazol-2-yl)-2,5-diphenyltetrazolium bromide test. It is filed as functional, cell-based. To be noted: HT-29, 72 h.
The next experiment has as its system MCF7. As to the kind of experiment: Antiproliferative activity against human MCF7 cells after 72 hrs by (3-(4,5-dimethylthiazol-2-yl)-2,5-diphenyltetrazolium bromide test. It is filed as functional, cell-based. To be noted: MCF7, 72 h.
A further experiment deals with Tubulin (Bos taurus, UniProt Q6B856+Q862L2+Q862F3). As to the kind of experiment: Inhibition of bovine brain tubulin assembly after 20 mins incubation by spectrophotometric analysis. The method, boiled down: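 Bovine brain tubulin (10 μM) was preincubated with varying compound concentrations in glutamate buffer at 30 °C, then chilled to 0 °C. GTP was added to 0.4 mM final and the mixture warmed to 30 °C in cuvettes.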

The next experiment deals with Mus musculus. The experiment is described as follows: In vivo antitumor activity against mouse BNL 1ME A.7R.1 cells allografted in Balb/c mouse assessed as reduction in tumor growth at 5 mg/kg, ip up to 8 days relative to vehicle treated control. Type of experiment: functional, organism-based. Details: dose 5 mg/kg. The method, boiled down:
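Male Balb/c mice, 8 weeks old, received 10^7 BNL 1ME A.7R.1 cells in 200 μL PBS subcutaneously in the dorsal region. Mice were randomised into groups of 5 and dosed ip daily from day 2. Vehicle was 0.9% NaCl with 5% PEG 400 and 0.5% Tween 80, at 7 μL/g. Tumours were measured daily by caliper for 7 days; V = AB²/2.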

Another experiment relates to HUVEC. As to the kind of experiment: Cytotoxicity against human HUVEC cells after 72 hrs by MTT assay. It is filed as cell-based. The procedure, abridged:
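HUVECs were isolated from umbilical cord veins, kept in M200 with low-serum growth supplement and used at passages 1–6. […] Mean ± SEM of three separate experiments.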
On the technique in general: Tetrazolium assays rely on reduction of a dye to a coloured formazan, in cell work by metabolically active cells.

Another experiment relates to MDA-MB-231. The experiment is described as follows: Cytotoxicity against human MDA-MB-231 cells after 72 hrs by MTT assay. Type of experiment: functional, cell-based. The settings on record: MDA-MB-231, 72 h.

Molecules are shown by their SMILES. Active and inactive are the calls of the source. The calls are words filed in the database; no cut-off is given here. A value given as a limit tells only on which side of the number the result lay.

For `CCOC(=O)c1oc2cccc(OC)c2c1Nc1cc(OC)c(OC)c(OC)c1`, the IC50 (with HeLa; in the experiment with Jurkat; in experiment [1]; in experiment [2]; with A549; in the experiment with HT-29) was above 10000 nM in each case. For the same compound, in the experiment with MCF7, the IC50 was above 10000 nM.
In the case of `COC(=O)c1oc2cccc(OC)c2c1Nc1cc(OC)c(OC)c(OC)c1`, the half-maximal inhibitory concentration (IC50) (in the experiment on HeLa; in the experiment with Jurkat; in experiment [1]; in experiment [2]; in the experiment with A549; with HT-29) was above 10000 nM in each case. Besides, in the experiment with MCF7, the IC50 was above 10000 nM.
Regarding `CCOC(=O)c1oc2c(OC)cccc2c1Nc1cc(OC)c(OC)c(OC)c1`, the IC50 was 270 nM with HeLa; 290 nM in the experiment on Jurkat; 590 nM in [1]; 230 nM in experiment [2]; 1100 nM in the experiment on A549; 110 nM in the experiment on HT-29. In addition, the IC50 is 2100 nM in the experiment with MCF7 and 6400 nM against Tubulin.
On to `COC(=O)c1oc2c(OC)cccc2c1Nc1cc(OC)c(OC)c(OC)c1`, for which the IC50 was determined as 130 nM in the experiment with HeLa; 30 nM with Jurkat; 320 nM in experiment [1]; 1 nM in [2]; 1270 nM in the experiment with A549; 290 nM in the experiment on HT-29. The IC50 in the experiment on MCF7 came out at 520 nM; against Tubulin it was 7600 nM.
As to `CCOc1cccc2c(Nc3cc(OC)c(OC)c(OC)c3)c(C(=O)OC)oc12`, the half-maximal inhibitory concentration (IC50) in the experiment on HeLa came to 2530 nM; with Jurkat, 3700 nM; in experiment [1], 4200 nM; in experiment [2], 400 nM; in the experiment with A549 it was 8900 nM; in the experiment on HT-29, 3200 nM. In the experiment with MCF7, this compound yielded a concentration for half-maximal inhibition (IC50) above 10000 nM.
With `COC(=O)c1oc2ccccc2c1Nc1cc(OC)c(OC)c(OC)c1`, the IC50 was found to be 260 nM in the experiment on HeLa; 4100 nM in the experiment with Jurkat; 4400 nM in [1]; 430 nM in experiment [2]; 5280 nM in the experiment with A549; 930 nM in the experiment on HT-29. This compound came in with an IC50 in the experiment on MCF7 of 7800 nM.
For `COC(=O)c1oc2ccc(OC)cc2c1Nc1cc(OC)c(OC)c(OC)c1`, the half-maximal inhibitory concentration (IC50) with HeLa worked out at 250 nM; in the experiment with Jurkat it was 210 nM; in [1], 470 nM; in experiment [2], 39 nM; in the experiment on A549, 1570 nM; in the experiment on HT-29 it was 240 nM. For the same compound, the IC50 in the experiment on MCF7 was 7900 nM; on Tubulin, 7500 nM.
With `COc1ccc(/C=C\c2cc(OC)c(OC)c(OC)c2)cc1OP(=O)(O)O`, the inhibition entry in the experiment with Mus musculus was “Active”.
Consider `CCOC(=O)c1oc2ccc(OC)cc2c1Nc1cc(OC)c(OC)c(OC)c1`, for which the IC50 in the experiment with HeLa was determined as 1260 nM; with Jurkat, 2300 nM; in [1] it was 3400 nM; in [2], 190 nM; in the experiment with A549 it was 8900 nM; in the experiment on HT-29, 1400 nM. The IC50 with MCF7 stood at 2900 nM.
In the case of `COC(=O)c1oc2c(O)c(OC)ccc2c1C(=O)c1cc(OC)c(OC)c(OC)c1`, the 50% inhibitory concentration (IC50) in the experiment with HUVEC and in the experiment on MDA-MB-231 was 1 nM throughout.
In the case of `COc1ccc(/C=C\c2cc(OC)c(OC)c(OC)c2)cc1O` [COMBRETASTATIN A4], the IC50 in [1] worked out at 1 nM; in experiment [2], 0.8 nM.
`CCOC(=O)c1oc2ccccc2c1Nc1cc(OC)c(OC)c(OC)c1`: the IC50 in the experiment on HeLa amounted to 1330 nM; with Jurkat, 180 nM; in [1], 2500 nM; in [2], 300 nM; with A549, 5470 nM; with HT-29, 1600 nM. The concentration for half-maximal inhibition (IC50) in the experiment with MCF7 was 6600 nM.
On to `CCOC(=O)c1oc2c(OCC)cccc2c1Nc1cc(OC)c(OC)c(OC)c1`, for which the IC50 in the experiment on HeLa was 3280 nM; in the experiment on Jurkat it was 9100 nM; in experiment [1], 5500 nM; in [2], 3000 nM; in the experiment with A549, 7250 nM; in the experiment on HT-29, 5300 nM. In addition, the half-inhibitory concentration (IC50) in the experiment with MCF7 was above 10000 nM.
